Assay results gathered from unrelated publications.
Each line is one published result; the experiments were not run side by side.
BCHE: Cholinesterase (BCHE, Equus caballus, UniProt P81908)
Urease: Urease (Canavalia ensiformis, UniProt P07374)
PTPN9: Tyrosine-protein phosphatase non-receptor type 9 (PTPN9, Homo sapiens, UniProt P43378)
PTGS1: Prostaglandin G/H synthase 1 (PTGS1, Ovis aries, UniProt P05979)
NTRK2: BDNF/NT-3 growth factors receptor (NTRK2, Homo sapiens, UniProt Q16620)
SIRT3: NAD-dependent protein deacetylase sirtuin-3, mitochondrial (SIRT3, Homo sapiens, UniProt Q9NTG7)
DRD1: D(1A) dopamine receptor (DRD1, Homo sapiens, UniProt P21728)
PTPN11: Tyrosine-protein phosphatase non-receptor type 11 (PTPN11, Homo sapiens, UniProt Q06124)

[O-][S+]1CCN(c2nccc(NCc3ccccc3)n2)CC1 gave an IC50 of greater than 100 µM (BCHE; enzyme activity, inhibitor).
COc1ccc(COc2c(OC)ccc3c2C[C@@H](C(=O)O)N(c2nc4ccc(C#N)cc4o2)C3)cn1 gave an IC50 of 0.046 µM (Type-2 angiotensin II receptor (AGTR2, Homo sapiens, UniProt P50052); cell-free assay, TR-FRET).
For CNC(=O)c1cc(Oc2ccc(NC(=O)Nc3cc(C(C)(C)C)nn3-c3ccc4ncccc4c3)c(F)c2)ccn1, the IC50 was 0.012 µM (Mitogen-activated protein kinase kinase kinase 20 (MAP3K20, Homo sapiens, UniProt Q9NYL2); enzyme activity, inhibitor, mass spectrometry).
With O=[N+]([O-])c1ccc(NC(=S)N2CCc3ccccc3C2)c(Cl)c1 the IC50 was 25.5 µM (Urease; enzyme activity, inhibitor, absorbance).
With N[C@@H](Cc1ccc(C(F)(F)P(=O)(O)O)cc1)C(=O)O the IC50 was 11500 µM (PTPN9; enzyme activity, inhibitor, absorbance).
For O=C(NCCc1ccc(OP(=O)(O)O)c(OP(=O)(O)O)c1)OCC1c2ccccc2-c2ccccc21, the IC50 was 32.4 µM (Signal transducer and activator of transcription 5A, SH2 (Homo sapiens, UniProt P42229); ligand displacement, FP).
The IC50 of O=S1(=O)CCN(c2nccc(NCc3ccccc3)n2)CC1 is reported as greater than 100 µM (BCHE; enzyme activity, inhibitor).
O=C1Nc2ccc(I)cc2/C1=C/c1cc(Br)c(O)c(Br)c1 gave an IC50 of 1 µM (Ribosomal protein S6 kinase alpha-3, N-terminal kinase domain (RPS6KA3, Homo sapiens, UniProt P51812); enzyme activity, inhibitor, FP).
With O=Cc1ccc2[nH]ncc2c1 the IC50 was roughly 350 µM (Ribosomal protein S6 kinase alpha-3 (RPS6KA3, Homo sapiens, UniProt P51812, C436V); enzyme activity, inhibitor).
Cc1ccn2c(Nc3ccccc3)c(-c3ccc(S(C)(=O)=O)cc3)nc2c1 has an IC50 of 55.1 µM (PTGS1; enzyme activity, inhibitor, fluorescence).
The IC50 of Cc1cnc(-c2ccc(-c3ccc(NC(=O)Nc4c(F)cc(F)cc4F)cc3F)c3c2C(=O)NC3)[nH]1 is reported as 0.0065 µM (NTRK2; enzyme activity, inhibitor).
O=C(NO)c1ccc(CN(c2cnccn2)c2cnccn2)cc1 has an IC50 of greater than 10 µM (SIRT3; enzyme activity, inhibitor, fluorescence).
For C=C(NC(=O)[C@H](CCCCNC(=S)NCCCCCCCCCCCC)NS(C)(=O)=O)C(=O)N[C@@H](CCCNC(=N)N)C(N)=O, the IC50 was 2.9 µM (SIRT3; enzyme activity, inhibitor).
CCCOc1c(O)cc(Br)c2c1CN1CCc3cc(OCC(F)F)c(O)cc3[C@@H]1C2 has an IC50 of 0.188 µM (DRD1; cAMP, antagonist, TR-FRET).
CC(=O)NO has an IC50 of 20.4 µM (Urease; enzyme activity, inhibitor).
For CCCCCCCCCCCCNC(=S)NCCCC[C@H](NC(C)=O)C(=O)N[C@@H](C)C(=O)N[C@@H](CCCNC(=N)N)C(N)=O, the IC50 was 2.2 µM (SIRT3; enzyme activity, inhibitor).
The IC50 of C[C@@H]1Cc2ccccc2N1C(=O)NCCCCN(C)[C@@H]1Cc2cccc3[nH]c(=O)n(c23)C1 is reported as greater than 10 µM (DRD1; ligand displacement, radioligand).
For CC[C@@H](C(=O)Nc1ccc(C(N)=O)c(F)c1)n1cc(OC)c(-c2cc(Cl)ccc2-n2cc(C(F)(F)F)nn2)cc1=O, the IC50 was 1.9 µM (Coagulation factor VII (F7, Homo sapiens, UniProt P08709); enzyme activity, inhibitor).
For CCN(CC)CCCC[C@H](NC(=O)[C@H](CC(C)C)NC(=O)[C@H](C)NC(=O)[C@H](Cc1ccccc1)NC(=O)c1ccc(C(C)(C)C)cc1)C(=O)N[C@@H](CO)C(=O)OC, the IC50 was 0.56 µM (Chromobox protein homolog 8 (Homo sapiens, UniProt Q9HC52); ligand displacement, TR-FRET).
CC1=C[C@@]2(C[C@H](C)[C@H]3CC=C(C)[C@@H](O[C@@H]4O[C@H](CO)[C@@H](O)[C@H](O)[C@H]4O)[C@@H]3O2)OC1=O has an IC50 of 90.5 µM (PTPN11; enzyme activity, inhibitor).
For Cc1cc(Nc2cc(CN3CCOCC3)c3nc(C)c(Cc4ccc(Cl)cc4F)n3n2)n[nH]1, the IC50 was 0.095 µM (NTRK2; enzyme activity, inhibitor, TR-FRET).
With COc1ccc(Nc2c(-c3ccc(S(C)(=O)=O)cc3)nc3cccc(C)n23)cc1 the IC50 was 21.1 µM (PTGS1; enzyme activity, inhibitor, fluorescence).
OCCN1CCN(c2nccc(NCc3ccccc3)n2)CC1 has an IC50 of greater than 100 µM (BCHE; enzyme activity, inhibitor).
With CN1CCN(c2ccc(Nc3ncc4cc(C#N)c(=O)n(C5CCCC5)c4n3)cc2)CC1 the IC50 was 0.477 µM (Mitogen-activated protein kinase kinase kinase 9 (MAP3K9, Homo sapiens, UniProt P80192); enzyme activity, inhibitor).
CN(C)CC#Cc1ccc2[nH]c3c(c2c1)-c1nc(N)ncc1CCC3 has an IC50 of greater than 10 µM (Dual specificity mitogen-activated protein kinase kinase 2 (MAP2K2, Homo sapiens, UniProt P36507); enzyme activity, inhibitor, radiometric).
With N[C@@H](Cc1ccccc1)C(=O)N[C@@H](Cc1ccccc1)C(=O)N[C@@H](CC(=O)O)C(=O)O the IC50 was 114 µM (PTPN11; enzyme activity, inhibitor, absorbance; pH 7.4).
With Cc1cccc2nc(-c3ccc(S(C)(=O)=O)cc3)c(Nc3ccccc3)n12 the IC50 was 24.6 µM (PTGS1; enzyme activity, inhibitor, fluorescence).
COCCN1CCN(c2nccc(NCc3ccccc3)n2)CC1 gave an IC50 of greater than 100 µM (BCHE; enzyme activity, inhibitor).
For CC(=O)N1C[C@@H](CCN2CCC(c3c[nH]c4cc(Cl)ccc34)CC2)c2ccccc21, the IC50 was 0.242 µM (Sodium-dependent serotonin transporter (SLC6A4, Homo sapiens, UniProt P31645); ligand displacement, radioligand; cell membranes).
For CCOC(F)(F)c1nnc2cnc(-c3cnc(OCC(F)(F)F)c(F)c3)cn12, the IC50 was 0.145 µM (Sodium channel protein type 8 subunit alpha (Scn8a, Mus musculus, UniProt Q9WTU3); ion current, inhibitor, patch clamp).
The IC50 of Cc1c(Br)cc(NC(=O)NS(=O)(=O)O)cc1Br is reported as greater than 10 µM (PTPN9; enzyme activity, inhibitor, absorbance).
With O=C(O)C(=O)CC(=O)c1cccc(N(Cc2ccccc2)Cc2ccccc2)c1 the IC50 was 85 µM (PTPN11; enzyme activity, inhibitor, absorbance; pH 7).
For CC(C)(C)n1nc(-c2cnc3cc(OC4CC4)ccc3c2)c(C(N)=O)c1N, the IC50 was greater than 10 µM (Calcium/calmodulin-dependent protein kinase type 1D (CAMK1D, Homo sapiens, UniProt Q8IU85); cell-free assay).
With O=C(O)/C=C/c1ccc(-c2ccc(F)cc2)c(Cl)c1 the IC50 was 2.11 µM (PTPN11; enzyme activity, inhibitor, fluorescence).
